Holding throughout (assay type): functional
The test system of one assay is Acinetobacter baumannii. The assay can be described thus: Antibacterial activity against Acinetobacter baumannii ATCC 17961 incubated for 16 to 20 hrs by microdilution method. The essentials:
(§1)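 CLSI broth microdilution. 2-fold serial dilutions were made in cation-adjusted Mueller–Hinton broth, with 5% lysed horse blood added for Streptococcus strains, in triplicate. Inoculum 5×10^5 CFU/mL. Plates incubated 36 °C for 16–20 h. MIC taken as the lowest concentration visibly inhibiting growth.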

A further assay has as its system Enterococcus faecium. The assay can be described thus: Antibacterial activity against Enterococcus faecium NCTC 7171 incubated for 16 to 20 hrs by microdilution method. The gist of the method: as §1
For orientation: In broth dilution the organism is exposed to a series of concentrations in liquid medium.

Another assay has as its system Klebsiella aerogenes. Description: Antibacterial activity against Enterobacter aerogenes ATCC 35029 incubated for 16 to 20 hrs by microdilution method. The gist of the method:
as §1

The test system of a further assay is Klebsiella pneumoniae. Description: Antibacterial activity against Klebsiella pneumoniae ATCC 700603 incubated for 16 to 20 hrs by microdilution method. The essentials: as §1
Another assay has as its system Pseudomonas aeruginosa. The assay can be described thus: Antibacterial activity against Pseudomonas aeruginosa […] incubated for 16 to 20 hrs by microdilution method. The essentials:
as §1

The next assay deals with Escherichia coli. The assay can be described thus: Antibacterial activity against Escherichia coli ATCC 25922 incubated for 16 to 20 hrs by microdilution method. The essentials: as §1

Molecules are shown by their SMILES.

A word on the MIC: it is the smallest concentration in the dilution series that meets the test's criterion for growth inhibition. A low value points to inhibition by little substance. Consider `O=c1c2cc(O)ccc2nc(/C=C/c2ccc(F)cc2)n1-c1cccc(O)c1`, for which the MIC with Acinetobacter baumannii is at least 16 µg/mL; in the assay on Enterococcus faecium it was at least 8 µg/mL; against Klebsiella aerogenes, at least 16 µg/mL; against Klebsiella pneumoniae, at least 16 µg/mL; in the assay on Pseudomonas aeruginosa it was at least 16 µg/mL; in the assay with Escherichia coli, at least 16 µg/mL.
For `N#Cc1ccc(/C=C/c2nc3ccncc3c(=O)n2-c2cccc(O)c2)cc1`, the MIC against Acinetobacter baumannii is at least 16 µg/mL; against Enterococcus faecium it was at least 8 µg/mL; in the assay on Klebsiella aerogenes, at least 16 µg/mL; in the assay on Klebsiella pneumoniae, at least 16 µg/mL; against Pseudomonas aeruginosa, at least 16 µg/mL; in the assay on Escherichia coli, at least 16 µg/mL.
In the case of `O=c1c2ccccc2nc(/C=C/C2CCCCC2)n1-c1cccc(O)c1`, the MIC against Acinetobacter baumannii was at least 16 µg/mL; with Enterococcus faecium it was at least 8 µg/mL; in the assay on Klebsiella aerogenes, at least 16 µg/mL; in the assay with Klebsiella pneumoniae it was at least 16 µg/mL; against Pseudomonas aeruginosa, at least 16 µg/mL; in the assay with Escherichia coli, at least 16 µg/mL.
As for `N#Cc1ccc(/C=C/c2nc3ccccc3c(=O)n2-c2cccc(C(=O)NCc3cccnc3)c2)cc1`, the MIC was at least 16 µg/mL against Acinetobacter baumannii; at least 8 µg/mL against Enterococcus faecium; at least 16 µg/mL against Klebsiella aerogenes; at least 16 µg/mL in the assay with Klebsiella pneumoniae; at least 16 µg/mL against Pseudomonas aeruginosa; at least 16 µg/mL in the assay with Escherichia coli.
As for `CS(=O)(=O)NCc1cccc(-n2c(/C=C/c3ccc(C#N)cc3)nc3ccccc3c2=O)c1`, the MIC with Acinetobacter baumannii is at least 16 µg/mL; in the assay on Enterococcus faecium, at least 8 µg/mL; with Klebsiella aerogenes it was at least 16 µg/mL; in the assay on Klebsiella pneumoniae, at least 16 µg/mL; against Pseudomonas aeruginosa it was at least 16 µg/mL; against Escherichia coli, at least 16 µg/mL.
As for `COC(=O)Nc1cccc(-n2c(/C=C/c3ccc(C#N)cc3)nc3ccccc3c2=O)c1`, the MIC in the assay on Acinetobacter baumannii was at least 16 µg/mL; against Enterococcus faecium, at least 8 µg/mL; in the assay on Klebsiella aerogenes it was at least 16 µg/mL; against Klebsiella pneumoniae, at least 16 µg/mL; against Pseudomonas aeruginosa, at least 16 µg/mL; in the assay with Escherichia coli, at least 16 µg/mL.
For the molecule `O=c1c2cnccc2nc(/C=C/c2ccc(Cl)cc2)n1-c1cccc(O)c1`, the MIC in the assay on Acinetobacter baumannii was at least 16 µg/mL; in the assay with Enterococcus faecium it was at least 8 µg/mL; in the assay on Klebsiella aerogenes, at least 16 µg/mL; against Klebsiella pneumoniae it was at least 16 µg/mL; in the assay on Pseudomonas aeruginosa, at least 16 µg/mL; in the assay on Escherichia coli, at least 16 µg/mL.
As to `O=c1c2cnccc2nc(/C=C/c2ccc(F)cc2)n1-c1cccc(O)c1`, the MIC is at least 16 µg/mL against Acinetobacter baumannii; at least 8 µg/mL against Enterococcus faecium; at least 16 µg/mL with Klebsiella aerogenes; at least 16 µg/mL against Klebsiella pneumoniae; at least 16 µg/mL with Pseudomonas aeruginosa; at least 16 µg/mL with Escherichia coli.
As to `CC(C)c1ccc(/C=C/c2nc3ccccc3c(=O)n2-c2cccc(O)c2)cc1`, the MIC in the assay with Acinetobacter baumannii is at least 16 µg/mL; in the assay with Enterococcus faecium, at least 8 µg/mL; in the assay with Klebsiella aerogenes it was at least 16 µg/mL; against Klebsiella pneumoniae it was at least 16 µg/mL; against Pseudomonas aeruginosa, at least 16 µg/mL; with Escherichia coli, at least 16 µg/mL.
As to `O=c1c2ccccc2nc(/C=C/c2cccc([N+](=O)[O-])c2)n1-c1cccc(O)c1`, the MIC against Acinetobacter baumannii was at least 16 µg/mL; in the assay on Enterococcus faecium, at least 8 µg/mL; against Klebsiella aerogenes, at least 16 µg/mL; against Klebsiella pneumoniae, at least 16 µg/mL; in the assay with Pseudomonas aeruginosa it was at least 16 µg/mL; in the assay with Escherichia coli, at least 16 µg/mL.
Consider `COc1ncccc1CNc1cccc(-n2c(/C=C/c3ccc(C#N)cc3)nc3ccccc3c2=O)c1`, for which the MIC is at least 16 µg/mL in the assay on Acinetobacter baumannii; at least 8 µg/mL against Enterococcus faecium; at least 16 µg/mL in the assay with Klebsiella aerogenes; at least 16 µg/mL in the assay with Klebsiella pneumoniae; at least 16 µg/mL in the assay with Pseudomonas aeruginosa; at least 16 µg/mL in the assay on Escherichia coli.
`NC(=O)c1cccc(-n2c(/C=C/c3ccc(F)cc3)nc3ccccc3c2=O)c1`: the MIC with Acinetobacter baumannii is at least 16 µg/mL; against Enterococcus faecium, at least 8 µg/mL; with Klebsiella aerogenes, at least 16 µg/mL; with Klebsiella pneumoniae, at least 16 µg/mL; with Pseudomonas aeruginosa it was at least 16 µg/mL; against Escherichia coli, at least 16 µg/mL.
As for `CC(=O)OCc1cccc(-n2c(/C=C/c3ccc(C#N)cc3)nc3ccccc3c2=O)c1`, the MIC is at least 16 µg/mL in the assay with Acinetobacter baumannii; at least 8 µg/mL in the assay on Enterococcus faecium; at least 16 µg/mL in the assay on Klebsiella aerogenes; at least 16 µg/mL with Klebsiella pneumoniae; at least 16 µg/mL against Pseudomonas aeruginosa; at least 16 µg/mL in the assay with Escherichia coli.
Turning to `N#Cc1ccc(/C=C/c2nc3ccccc3c(=O)n2-c2cccc(C(=O)NCCC(=O)O)c2)cc1`, the MIC with Acinetobacter baumannii was at least 16 µg/mL; in the assay on Enterococcus faecium, at least 8 µg/mL; in the assay with Klebsiella aerogenes it was at least 16 µg/mL; in the assay with Klebsiella pneumoniae, at least 16 µg/mL; against Pseudomonas aeruginosa, at least 16 µg/mL; in the assay on Escherichia coli, at least 16 µg/mL.
Regarding `O=c1c2ccccc2nc(/C=C/c2cccc(F)c2)n1-c1cccc(O)c1`, the MIC was at least 16 µg/mL with Acinetobacter baumannii; at least 8 µg/mL against Enterococcus faecium; at least 16 µg/mL against Klebsiella aerogenes; at least 16 µg/mL in the assay with Klebsiella pneumoniae; at least 16 µg/mL against Pseudomonas aeruginosa; at least 16 µg/mL with Escherichia coli.
Take `O=C(O)c1cccc(-n2c(/C=C/c3ccc(F)c(Cl)c3)nc3ccccc3c2=O)c1`: the MIC was at least 16 µg/mL with Acinetobacter baumannii; at least 8 µg/mL against Enterococcus faecium; at least 16 µg/mL against Klebsiella aerogenes; at least 16 µg/mL in the assay on Klebsiella pneumoniae; at least 16 µg/mL in the assay on Pseudomonas aeruginosa; at least 16 µg/mL in the assay on Escherichia coli.
In the case of `N#Cc1ccc(/C=C/c2nc3cc(N)ccc3c(=O)n2-c2cccc(C(=O)O)c2)cc1`, the MIC against Acinetobacter baumannii was at least 16 µg/mL; with Enterococcus faecium it was at least 8 µg/mL; against Klebsiella aerogenes it was at least 16 µg/mL; in the assay with Klebsiella pneumoniae, at least 16 µg/mL; in the assay with Pseudomonas aeruginosa, at least 16 µg/mL; in the assay on Escherichia coli, at least 16 µg/mL.
Take `O=c1c2ccccc2nc(/C=C/c2ccc(F)cc2)n1-c1cccc([N+](=O)[O-])c1`: the MIC is at least 16 µg/mL against Acinetobacter baumannii; at least 8 µg/mL with Enterococcus faecium; at least 16 µg/mL in the assay with Klebsiella aerogenes; at least 16 µg/mL in the assay on Klebsiella pneumoniae; at least 16 µg/mL against Pseudomonas aeruginosa; at least 16 µg/mL in the assay on Escherichia coli.
Turning to `N#Cc1ccc(/C=C/c2nc3ccncc3c(=O)n2-c2cccc(C(=O)O)c2)cc1`, the MIC in the assay with Acinetobacter baumannii was at least 16 µg/mL; against Enterococcus faecium, at least 8 µg/mL; in the assay on Klebsiella aerogenes it was at least 16 µg/mL; against Klebsiella pneumoniae, at least 16 µg/mL; in the assay with Pseudomonas aeruginosa it was at least 16 µg/mL; with Escherichia coli, at least 16 µg/mL.
Consider `N#Cc1ccc(/C=C/c2nc3ccccc3c(=O)n2-c2cccc(CC(=O)O)c2)cc1`, for which the MIC against Acinetobacter baumannii is at least 16 µg/mL; with Enterococcus faecium, at least 8 µg/mL; in the assay with Klebsiella aerogenes it was at least 16 µg/mL; in the assay with Klebsiella pneumoniae it was at least 16 µg/mL; with Pseudomonas aeruginosa it was at least 16 µg/mL; against Escherichia coli, at least 16 µg/mL.
On to `Cc1ccc(/C=C/c2nc3ccccc3c(=O)n2-c2cccc(O)c2)cc1`, for which the MIC is at least 16 µg/mL in the assay on Acinetobacter baumannii; at least 8 µg/mL in the assay on Enterococcus faecium; at least 16 µg/mL against Klebsiella aerogenes; at least 16 µg/mL with Klebsiella pneumoniae; at least 16 µg/mL against Pseudomonas aeruginosa; at least 16 µg/mL against Escherichia coli.
Take `COC(=O)Cc1ccc(/C=C/c2nc3ccccc3c(=O)n2-c2cccc(C(=O)O)c2)cc1`: the MIC against Acinetobacter baumannii was at least 16 µg/mL; with Enterococcus faecium, at least 8 µg/mL; in the assay with Klebsiella aerogenes, at least 16 µg/mL; with Klebsiella pneumoniae, at least 16 µg/mL; in the assay with Pseudomonas aeruginosa it was at least 16 µg/mL; against Escherichia coli, at least 16 µg/mL.
As to `COC(=O)CCNC(=O)c1cccc(-n2c(/C=C/c3ccc(C#N)cc3)nc3ccccc3c2=O)c1`, the MIC in the assay on Acinetobacter baumannii was at least 16 µg/mL; with Enterococcus faecium, at least 8 µg/mL; in the assay with Klebsiella aerogenes it was at least 16 µg/mL; in the assay with Klebsiella pneumoniae it was at least 16 µg/mL; against Pseudomonas aeruginosa it was at least 16 µg/mL; in the assay with Escherichia coli it was at least 16 µg/mL.
Consider `N#Cc1ccc(/C=C/c2nc3ccncc3c(=O)n2-c2cccc(C(N)=O)c2)cc1`, for which the MIC is at least 16 µg/mL against Acinetobacter baumannii; at least 8 µg/mL in the assay with Enterococcus faecium; at least 16 µg/mL in the assay with Klebsiella aerogenes; at least 16 µg/mL against Klebsiella pneumoniae; at least 16 µg/mL against Pseudomonas aeruginosa; at least 16 µg/mL with Escherichia coli.

The record behind these values is ChEMBL document CHEMBL3817745, “Structure-Activity Relationship for the 4(3H)-Quinazolinone Antibacterials” (J Med Chem, 2016).
